According to ChEMBL document CHEMBL1129302, “Quinazoline antifolate thymidylate synthase inhibitors: gamma-linked L-D, D-D, and D-L dipeptide analogues of 2-desamino-2-methyl-N10-propargyl-5,8-dideazafolic acid (ICI 198583)” (J Med Chem, 1996):
“And” between values parts separate entries of the source, which are not always exact repeats. Identical values can stand only once.

Key:
L1210 (1565) [1] = experiment: Inhibitory activity against L1210:1565 cell growth; type: functional, cell-based; conditions: Mus musculus
L1210 [2] = experiment: Inhibition of L1210 cell growth; type: functional, cell-based, Mus musculus
Thymidylate synthase [3] = molecular target: T1, Thymidylate synthase (Mus musculus, UniProt P07607); experiment: Inhibition of Thymidylate synthase activity in L1210 cells; type: cell-based
T1 sequence (P07607 whole entry): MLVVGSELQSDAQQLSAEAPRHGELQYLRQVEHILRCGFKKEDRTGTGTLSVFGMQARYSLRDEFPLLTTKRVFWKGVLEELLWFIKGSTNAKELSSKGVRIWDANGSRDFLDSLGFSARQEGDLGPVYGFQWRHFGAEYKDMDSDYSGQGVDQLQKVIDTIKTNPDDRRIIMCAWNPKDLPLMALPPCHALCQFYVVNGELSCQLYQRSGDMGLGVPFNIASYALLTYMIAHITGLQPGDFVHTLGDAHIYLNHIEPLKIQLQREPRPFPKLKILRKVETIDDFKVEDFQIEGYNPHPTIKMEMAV
Outline: (§1)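 TS was partially purified from L1210 mouse leukemia cells that overproduce the enzyme through TS gene amplification. Inhibition was assayed with (±)-5,10-methylenetetrahydrofolic acid as cofactor at 200 µM.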

WIL2 = experiment: Inhibitory activity against human W1L2 cell growth; type: functional, cell-based
L1210 (1565) [4] = experiment: Inhibitory activity against L1210:1565 cell growth.; type: functional, cell-based, Mus musculus
Mus musculus = species: Mus musculus; experiment: Plasma concentration in mice.; type: ADME, organism-based; conditions: in vivo, read-out: Plasma concentration
Thymidylate synthase [5] = molecular target: T1, Thymidylate synthase; experiment: Binding affinity against L1210 Thymidylate synthase.; outline: as §1
L1210 (RD1694) [6] = experiment: Inhibitory activity against L1210:RD1694 cell growth; type: functional, cell-based, Mus musculus
L1210 (RD1694) [7] = experiment: Inhibitory activity against L1210:RD1694 cell growth.; type: functional, cell-based, Mus musculus
L1210 [8] = experiment: Inhibitory activity against L1210 cell growth.; type: functional, cell-based, Mus musculus

| SMILES | IC50 (L1210 [2]; Mus musculus, L1210) | IC50 (Thymidylate synthase [3]) | IC50 (WIL2; Homo sapiens, WIL2) | IC50 (L1210 (1565) [4]; Mus musculus, L1210 (1565)) | other results |
| --- | --- | --- | --- | --- | --- |
| Cc1nc(O)c2cc(CN(C)c3ccc(C(=O)N[C@@H](CCC(=O)N[C@H](CCC(=O)O)C(=O)O)C(=O)O)cc3)c(C)cc2n1 | 580 nM | 4.6 nM | 280 nM | – | IC50 (L1210 (1565) [1]): 19000 nM |
| C#CCN(Cc1ccc2nc(C)nc(O)c2c1)c1ccc(C(=O)N[C@H](CCC(=O)N[C@H](CCC(=O)O)C(=O)O)C(=O)O)cc1 | 1300 nM | – | 1400 nM | 100000 nM | – |
| Cc1nc(O)c2cc(CN(C)c3ccc(C(=O)N[C@@H](CCC(=O)N[C@H](CCC(=O)O)C(=O)O)C(=O)O)c(F)c3)c(C)cc2n1 | 260 nM | 2 nM | – | – | – |
| C#CCN(Cc1cc2c(O)nc(C)nc2cc1C)c1ccc(C(=O)N[C@@H](CCC(=O)N[C@H](CCC(=O)O)C(=O)O)C(=O)O)c(F)c1 | 200 nM | 0.4 nM | 170 nM | 6800 nM | concentration (Mus musculus): 32 µM; IC50 (L1210 (1565) [4]; l1210 (1565)): 8700 nM; Ki (Thymidylate synthase [5]): 0.19 nM; IC50 (WIL2; wil2): 93 nM |
| C#CCN(Cc1ccc2nc(C)nc(O)c2c1)c1ccc(C(=O)N[C@@H](CCC(=O)N[C@@H](Cc2ccccc2)C(=O)O)C(=O)O)cc1 | 4400 nM | 18 nM | – | – | IC50 (L1210 (RD1694) [6]; Mus musculus, L1210 (RD1694)): 8900 nM |
| C#CCN(Cc1ccc2nc(C)nc(O)c2c1)c1ccc(C(=O)N[C@@H](CCC(=O)N[C@@H](CCC(=O)O)C(=O)O)C(=O)O)cc1 [listing 1 of 2 here] | – | – | – | – | IC50 (L1210 (1565) [4]; l1210 (1565)): 5000 nM; IC50 (L1210 (RD1694) [6]; l1210 (rd1694)): 2900 nM; IC50 (L1210 [2]; l1210): 160 nM; IC50 (WIL2; wil2): 90 nM and 74 nM |
| CCN(Cc1ccc2nc(C)nc(O)c2c1)c1ccc(C(=O)N[C@@H](CCC(=O)N[C@H](CCC(=O)O)C(=O)O)C(=O)O)cc1 | 3600 nM | 17 nM | – | – | – |
| C#CCN(Cc1ccc2nc(C)nc(O)c2c1)c1ccc(C(=O)N[C@@H](CCC(=O)N[C@H](CCC(=O)O)C(=O)O)C(=O)O)c(F)c1 | 210 nM | 1.9 nM | 220 nM | 7800 nM | – |
| C#CCN(Cc1ccc2nc(C)nc(O)c2c1)c1ccc(C(=O)N[C@@H](CCC(=O)N[C@@H](CCC(=O)O)C(=O)O)C(=O)O)cc1 [listing 2 of 2 here] | – | – | – | – | IC50 (L1210 [2]; l1210): 3400 nM; IC50 (WIL2; wil2): 2400 nM |
| Cc1nc(O)c2cc(CN(C)c3ccc(C(=O)N[C@@H](CCC(=O)N[C@H](CCC(=O)O)C(=O)O)C(=O)O)c(F)c3)ccc2n1 | 650 nM | 8.8 nM | 900 nM | 21000 nM | – |
| C#CCN(Cc1ccc2nc(C)nc(O)c2c1)c1ccc(C(=O)N[C@@H](CCC(=O)N[C@@H](C)C(=O)O)C(=O)O)cc1 | 620 nM | 13 nM | – | – | IC50 (L1210 (RD1694) [7]; Mus musculus, L1210 (RD1694)): 2100 nM; IC50 (L1210 (RD1694) [7]; l1210 (rd1694)): 1600 nM; IC50 (L1210 [2]; l1210): 790 nM |
| C#CCN(Cc1ccc2nc(C)nc(O)c2c1)c1ccc(C(=O)N[C@@H](CCC(=O)NC(Cc2ccccc2)C(=O)O)C(=O)O)cc1 (stereo partly specified) | 2100 nM | 30 nM | – | > 10000 nM | – |
| C#CCN(Cc1ccc2nc(C)nc(O)c2c1)c1ccc(C(=O)N[C@@H](CCC(=O)N[C@H](C)C(=O)O)C(=O)O)cc1 | 430 nM | 12 nM | 150 nM | – | IC50 (L1210 (1565) [1]): 16000 nM; IC50 (L1210 (RD1694) [6]; Mus musculus, L1210 (RD1694)): 880 nM |
| C#CCN(Cc1ccc2nc(C)nc(O)c2c1)c1ccc(C(=O)N[C@@H](CCC(=O)N[C@H](CCC(=O)O)C(=O)O)C(=O)O)cc1 | – | – | 150 nM | 15000 nM | concentration (Mus musculus): 34 µM; IC50 (L1210 (RD1694) [6]; Mus musculus, L1210 (RD1694)): 680 nM |
| C#CCN(Cc1cc2c(O)nc(C)nc2cc1C)c1ccc(C(=O)N[C@@H](CCC(=O)N[C@H](CCCC(=O)O)C(=O)O)C(=O)O)c(F)c1 | 130 nM | 0.56 nM | 300 nM | 12000 nM | IC50 (L1210 (1565) [4]; l1210 (1565)): 8100 nM; Ki (Thymidylate synthase [5]): 0.12 nM; IC50 (WIL2; wil2): 190 nM |
| C#CCN(Cc1cc2c(O)nc(C)nc2cc1C)c1ccc(C(=O)N[C@@H](CCC(=O)N[C@H](CCC(=O)O)C(=O)O)C(=O)O)cc1 | 210 nM | 1.9 nM | 230 nM | 7800 nM | – |
| C#CCN(Cc1ccc2nc(C)nc(O)c2c1)c1ccc(C(=O)N[C@@H](CCC(=O)N[C@H](CCCC(=O)O)C(=O)O)C(=O)O)cc1 | – | – | 220 nM | 27000 nM | concentration (Mus musculus): 31 µM; IC50 (L1210 (RD1694) [6]; Mus musculus, L1210 (RD1694)): 440 nM; IC50 (L1210 (RD1694) [7]; Mus musculus, L1210 (RD1694)): 420 nM; IC50 (L1210 [8]; Mus musculus, L1210): 80 nM; IC50 (L1210 [8]; l1210): 110 nM |
| Cc1nc(O)c2cc(CN(C)c3ccc(C(=O)N[C@@H](CCC(=O)N[C@H](CCC(=O)O)C(=O)O)C(=O)O)cc3)ccc2n1 | 3200 nM | 34 nM | – | – | concentration (Mus musculus): 17 µM |
| C#CCN(Cc1ccc2nc(C)nc(O)c2c1)c1ccc(C(=O)N[C@@H](CCC(=O)N[C@@H](CCCC(=O)O)C(=O)O)C(=O)O)cc1 | 300 nM | – | – | – | IC50 (L1210 (RD1694) [6]; Mus musculus, L1210 (RD1694)): 2900 nM |
